Results taken from ChEMBL document CHEMBL1143811, “Bis-acridines as lead antiparasitic agents: structure-activity analysis of a discrete compound library in vitro” (Antimicrob Agents Chemother, 2007).
Values after ≈ are worked out from the molar mass of the structure shown. Active and inactive are the calls of the source. The rule behind the calls is not given here.

Legend:
Plasmodium falciparum [1] = experiment: Antimicrobial activity against chloroquine-sensitive Plasmodium falciparum 3D7 after 72 hrs; type: functional, organism-based; details: 3D7, 72 h
Plasmodium falciparum [2] = experiment: Antimicrobial activity against chloroquine-resistant Plasmodium falciparum W2 after 72 hrs; type: functional, organism-based; details: W2, 72 h
[3] = tested on: Trypanosoma brucei brucei; experiment: Antimicrobial activity against Trypanosoma brucei brucei clone 427-221a after 48 hrs; type: functional, organism-based
How it was run: (§1)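 Bloodstream-form T. b. brucei in Baltz medium (~10^4/ml) and HL-60 cells in RPMI 1640 (~10^5/ml), both with 16.7% FBS, were exposed 48 h at 37°C in 5% CO2 to compound up to 10 µM in 1% final DMSO. Live cells were hemocytometer-counted, by motility (trypanosomes) or trypan blue exclusion (HL-60). EC50 was taken by regression versus DMSO cultures from three experiments. MIC was the lowest fully lethal concentration, judged microscopically.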

[4] = (§2) Cytotoxicity against human HL60 cells; type: cell-based, HL-60; details: human, HL-60 cells; read-out: MIC; how it was run: as §1
HL-60 = experiment: as §2; type: cell-based; details: Homo sapiens, HL-60; how it was run: as §1
[5] = Selectivity index, ratio of EC50 for HL60 cells to EC50 for Trypanosoma brucei brucei clone 427-221a; type: functional, HL-60; how it was run: as §1
[6] = Selectivity index, ratio of MIC for HL60 cells to MIC for Trypanosoma brucei brucei clone 427-221a; type: functional, HL-60; how it was run: as §1
Leishmania donovani = experiment: Antileishmanial activity against Leishmania donovani MHOM/SD/00/1S-2D promastigotes assessed as parasite death at 10 uM after 72 hrs; type: functional
How it was run: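 Promastigotes seeded at 1.5 x 10^5 cells/ml in medium 199 with 10% heat-inactivated FBS. Compound added at a final 10 µM, in triplicate, in sealed flasks at 27°C for up to 7 days. Aliquots taken daily and viability read by CellTiter-Glo luminescence. Result given as percent reduction in viability relative to DMSO-treated cultures. Controls were K11777 or amphotericin B at 10 µM.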

Entamoeba histolytica = experiment: Antimicrobial activity against Entamoeba histolytica HM1 IMSS trophozoites after 48 hrs; type: functional, organism-based; details: 60 h, in the assay text read “60 hrs” for “48 hrs”
How it was run: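 Trophozoites were grown axenically in TYI-S-33 with 10% bovine adult serum and seeded at ~10^4 cells/well. Compound (range up to 10 µM) was added to 48-h log-phase cultures, then incubated 60 h at 37°C under anaerobic conditions. Viability was read by CellTiter-Glo luminescence. EC50 came from quadruplicate wells in two independent experiments.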

Trichomonas vaginalis = experiment: Antimicrobial activity against Trichomonas vaginalis G3 assessed as parasite death at 10 uM after 24 hrs; type: functional
How it was run: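 G3 strain grown in Diamond's medium at 37°C. Assay culture set up as 0.5 ml dense culture diluted into 5.0 ml complete medium. Compound at a final 10 µM for 24 h at 37°C. Motile cells counted by hemocytometer. Result is percent dead parasites relative to DMSO-treated cultures, from five separate experiments. Controls were untreated, DMSO and metronidazole.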

[7] = Cytotoxicity against BALB/c mouse peritoneal macrophages at 10 uM after 48 hrs hrs; type: cell-based; details: macrophage
Leishmania major = experiment: Antileishmanial activity against Leishmania major MHOM/IL/81/FE/BNI amastigotes after 48 hrs at 1 uM; type: functional, organism-based
How it was run: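 Peritoneal macrophages from BALB/c mice (6-8 wk) adhered 2 h at 37°C, infected 24 h with stationary-phase L. major promastigotes at 10:1 parasite:macrophage, washed, then exposed 48 h to compound at 0.0001 to 10 µM. Intracellular amastigotes stained with acridine orange/ethidium bromide and counted by fluorescence microscopy; percent amastigotes cleared versus DMSO-treated cultures; three repeats.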

Plasmodium falciparum [8] = experiment: Antimalarial activity against chloroquine-resistant Plasmodium falciparum FcB1R after 72 hrs; type: functional, organism-based
[9] = tested on: Trypanosoma brucei brucei; experiment: Antimicrobial activity against Trypanosoma brucei brucei clone 427-221a at 1.56 uM; type: functional
MRC5 = experiment: Toxicity against human MRC5 cells at 3.13 uM; type: cell-based; details: mrc5, 3.13 µM
Schistosoma mansoni = experiment: Antimicrobial activity against Schistosoma mansoni assessed as worm vitality at 6 uM after 4 hrs; type: functional, organism-based
How it was run: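 20-day-old worms were obtained by perfusion of BALB/c mice infected with 200 cercariae. About 20 worms/well were kept in Basch 169 with 10% bovine calf serum, preincubated 24 h at 37°C in 5% CO2, then exposed to 1, 3 or 6 µM. Vitality (feeding, flexing, gut peristalsis; death = nonmotile, shrunken, dark) was scored at 4 and 18 h in two experiments.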

Compound: CCN(CC)CCCC(C)Nc1c2ccc(Cl)cc2nc2ccc(OC)cc12 (configuration not stated) [QUINACRINE]
- EC50 (Plasmodium falciparum [1]): 0.011 µM
- EC50 (Plasmodium falciparum [2]): 0.033 µM

Compound: COc1ccc2nc3cc(Cl)ccc3c(NCCCCCCCCNc3c4ccc(Cl)cc4nc4ccc(OC)nc34)c2n1
- EC50 (Plasmodium falciparum [1]): 0.062 µM
- EC50 (Plasmodium falciparum [2]): 0.069 µM
- EC50 [3]: 0.031 µM
- MIC [3]: 1 µM (≈ 0.63 µg/mL)
- MCC [4]: > 10 µM
- EC50 (HL-60): 26.3 µM
- Ratio EC50 [5]: 859
- Ratio [6]: >10
- Activity (Leishmania donovani): 42%
- EC50 (Entamoeba histolytica): 5 µM
- Activity (Trichomonas vaginalis): 59%
- Activity [7]: Toxic
- Activity (Leishmania major): inactive

Compound: C[C@@H]1[C@H](O)[C@@H](C)/C=C/C=C/C=C/C=C/C=C/C=C/C=C/[C@H](O[C@@H]2O[C@H](C)[C@@H](O)[C@H](N)[C@@H]2O)C[C@@H]2O[C@](O)(C[C@@H](O)C[C@@H](O)[C@H](O)CC[C@@H](O)C[C@@H](O)CC(=O)O[C@H]1C)C[C@H](O)[C@H]2C(=O)O [AMPHOTERICIN B]
- Activity (Leishmania donovani): 100%

Compound: COc1ccc2nc3cc(Cl)ccc3c(NCCNCCNc3c4ccc(Cl)cc4nc4ccc(OC)cc34)c2c1
- EC50 (Plasmodium falciparum [1]): 0.618 µM
- EC50 (Plasmodium falciparum [2]): 0.791 µM
- EC50 (Plasmodium falciparum [8]): 0.063 µM
- EC50 [3]: 0.218 µM
- MIC [3]: 10 µM (≈ 5.87 µg/mL)
- MCC [4]: > 10 µM
- EC50 (HL-60): 9.47 µM
- Ratio EC50 [5]: 43
- Ratio [6]: >1
- Activity [9]: 100%
- Activity (MRC5): 100%
- Activity (Leishmania donovani): 47%
- EC50 (Entamoeba histolytica): 5 µM
- Activity (Trichomonas vaginalis): 0%
- Activity [7]: Toxic
- Activity (Leishmania major): inactive

Compound: COc1ccc2nc3cc(Cl)ccc3c(NCCCCN(CCCNc3c4ccc(Cl)cc4nc4ccc(OC)cc34)C(=O)[C@H](C)NC(=O)OC(C)(C)C)c2c1
- EC50 (Plasmodium falciparum [1]): 0.598 µM
- EC50 (Plasmodium falciparum [2]): 0.629 µM
- EC50 (Plasmodium falciparum [8]): 0.33 µM
- EC50 [3]: 0.0035 µM
- MIC [3]: 1 µM (≈ 0.8 µg/mL)
- MCC [4]: 10 µM
- EC50 (HL-60): 1.65 µM
- Ratio EC50 [5]: 469
- Ratio [6]: 10
- Activity [9]: 100%
- Activity (MRC5): 0%
- Activity (Leishmania donovani): 49%
- EC50 (Entamoeba histolytica): 5 µM
- Activity (Trichomonas vaginalis): 95%
- Activity [7]: Toxic
- Activity (Leishmania major): inactive

Compound: Nc1nc(N)nc(Nc2ccc([As]3SCC(CO)S3)cc2)n1 (configuration not stated) [MELARSOPROL]
- EC50 [3]: 0.016 µM
- MIC [3]: 0.1 µM
- MCC [4]: 100 µM
- EC50 (HL-60): 4.27 µM
- Ratio EC50 [5]: 267
- Ratio [6]: >1000

Compound: COc1ccc2nc3cc(Cl)ccc3c(NCCCCN(CCCNc3c4ccc(Cl)cc4nc4ccc(OC)cc34)C(=O)CNC(=O)[C@H](C)NC(=O)OC(C)(C)C)c2c1
- EC50 (Plasmodium falciparum [1]): 0.314 µM
- EC50 (Plasmodium falciparum [2]): 0.341 µM
- EC50 [3]: 0.0024 µM
- MIC [3]: 1 µM (≈ 0.857 µg/mL)
- MCC [4]: 10 µM
- EC50 (HL-60): 0.27 µM
- Ratio EC50 [5]: 111
- Ratio [6]: 10
- Activity (Leishmania donovani): 37%
- EC50 (Entamoeba histolytica): 5 µM
- Activity (Trichomonas vaginalis): 53%
- Activity [7]: Toxic
- Activity (Leishmania major): inactive

Compound: CCN(CC)CCCC(C)Nc1ccnc2cc(Cl)ccc12 (configuration not stated) [CHLOROQUINE]
- EC50 (Plasmodium falciparum [1]): 0.01 µM
- EC50 (Plasmodium falciparum [2]): 0.293 µM

Compound: COc1ccc2nc3cc(Cl)ccc3c(NCCCCNCCCNc3c4ccc(Cl)cc4nc4ccc(OC)nc34)c2n1
- EC50 (Plasmodium falciparum [1]): 0.029 µM
- EC50 (Plasmodium falciparum [2]): 0.034 µM
- EC50 [3]: 0.0014 µM
- MIC [3]: 0.1 µM (≈ 0.0631 µg/mL)
- MCC [4]: 7 µM
- EC50 (HL-60): 0.119 µM
- Ratio EC50 [5]: 86
- Ratio [6]: 70
- Activity (Leishmania donovani): 99%
- Activity (Schistosoma mansoni): Active
- EC50 (Entamoeba histolytica): 0.5 µM
- Activity (Trichomonas vaginalis): 85%
- Activity [7]: Toxic
- Activity (Leishmania major): inactive

Compound: CCCN(CCCCNc1c2ccc(Cl)cc2nc2ccc(OC)cc12)CCCNc1c2ccc(Cl)cc2nc2ccc(OC)cc12
- EC50 (Plasmodium falciparum [1]): 0.12 µM
- EC50 (Plasmodium falciparum [2]): 0.319 µM
- EC50 [3]: 0.0014 µM
- MIC [3]: 1 µM (≈ 0.671 µg/mL)
- MCC [4]: 10 µM
- EC50 (HL-60): 0.491 µM
- Ratio EC50 [5]: 348
- Ratio [6]: 10
- Activity (Leishmania donovani): 99%
- EC50 (Entamoeba histolytica): 5 µM
- Activity (Trichomonas vaginalis): 90%
- Activity [7]: Toxic
- Activity (Leishmania major): inactive

Compound: O=C(C1CCCCC1)N1CC(=O)N2CCc3ccccc3C2C1 (configuration not stated)
- Activity (Schistosoma mansoni): Active
